In ChEMBL document CHEMBL3098021, “New anti-inflammatory cembranoid diterpenoids from the Vietnamese soft coral Lobophytum crassum” (Bioorg Med Chem Lett, 2014):

What was measured:
[1] = (§1) Inhibition of TNF-alpha-induced NF-kappaB transcriptional activation in human HepG2 cells preincubated for 1 hr followed by TNF-alpha challenge measured after 1 hr by luciferase reporter gene assay; format: cell-based
Method in brief: (§2)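 HepG2 cells were transfected with an NF-κB-responsive firefly luciferase reporter plasmid (minimal CMV promoter plus tandem NF-κB response elements) and stimulated with 10 ng/mL TNFα. Compounds were tested across a concentration range, with a DMSO vehicle control and sulfasalazine (1.0 µM) as positive control. Luciferase activity was read out, data are mean ± SD (n = 3), and IC50 was derived from the dose–response.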

[2] = system: HepG2; assay: as §1; format: cell-based; method in brief: as §2
[3] = system: HepG2; assay: Inhibition of TNF-alpha-induced iNOS mRNA expression in human HepG2 cells preincubated for 1 hr followed by TNF-alpha challenge measured after 6 hrs by RT-PCR analysis; format: functional, cell-based
[4] = system: HepG2; assay: Inhibition of TNF-alpha-induced COX2 mRNA expression in human HepG2 cells preincubated for 1 hr followed by TNF-alpha challenge measured after 6 hrs by RT-PCR analysis; format: functional, cell-based

Row | SMILES | IC50 [1] [µM] | inhibition [2] | inhibition [3] | inhibition [4]
1 | O=C(O)c1cc(/N=N/c2ccc(S(=O)(=O)Nc3ccccn3)cc2)ccc1O [SULFASALAZINE] | 0.9 | – | – | –
2 | C=C1CO[C@H]2/C=C(\C)CC[C@@H](O)[C@@](C)(O)C/C=C/[C@](C)(O)CC[C@@]12O | > 20 | – | – | –
3 | C=C1CO[C@H]2/C=C(\C)CC[C@@H](O)[C@@](C)(O)C/C=C/[C@@](C)(O)CC[C@@]12O | > 20 | – | – | –

Continued, in another order:

Row | IC50 [1] [µM] | SMILES | inhibition [2] | inhibition [3] | inhibition [4]
4 | 6.63 | C/C1=C\[C@@H]2O[C@@H](O)[C@@]3(C)O[C@@]23CC/C(C)=C/CC[C@](C)(O)[C@H](O)CC1 | Dose-dependent effect | Dose-dependent effect | Dose-dependent effect
5 | 6.3 | C/C1=C\[C@@H]2O[C@@H](O)[C@@]3(C)O[C@@]23CC/C(C)=C/CC[C@](C)(O)[C@@H](O)CC1 | Dose-dependent effect | Dose-dependent effect | Dose-dependent effect
